Source: ChEMBL document CHEMBL1287768, “Synthesis and pharmacological characterization of 5-phenyl-2-[2-(1-piperidinylcarbonyl)phenyl]-2,3-dihydro-1H-pyrrolo[1,2-c]imidazol-1-ones: a new class of Neuropeptide S antagonists” (Bioorg Med Chem Lett, 2010)
pIC50: −log10 of the molar value. Values belong to the compound of their own block, whether it stands above or below them.

Columns and labels:
Neuropeptide S receptor = molecular target: T1, Neuropeptide S receptor (Homo sapiens, UniProt Q6W5P4); test: Antagonist activity at human recombinant GPR154 receptor expressed in HEK293 cells assessed as inhibition of neuropeptide S-induced increase of intracellular calcium level by FLIPR assay; type: functional, cell-based
T1 sequence (Q6W5P4 whole entry): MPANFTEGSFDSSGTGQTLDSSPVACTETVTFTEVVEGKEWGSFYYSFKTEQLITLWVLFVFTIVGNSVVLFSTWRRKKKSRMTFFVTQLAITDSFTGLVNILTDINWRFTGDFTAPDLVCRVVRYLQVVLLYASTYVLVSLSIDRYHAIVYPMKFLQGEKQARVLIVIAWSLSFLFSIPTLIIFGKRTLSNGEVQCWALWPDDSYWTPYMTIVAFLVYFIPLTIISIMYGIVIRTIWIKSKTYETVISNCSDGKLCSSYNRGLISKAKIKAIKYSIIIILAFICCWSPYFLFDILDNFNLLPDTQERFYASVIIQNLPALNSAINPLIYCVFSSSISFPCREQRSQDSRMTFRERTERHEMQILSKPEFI
Method in brief: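 Transient expression of human GPR154 in HEK293; cells seeded 18.000/well, 24 h at 37 °C, 5% CO₂. Fluo-4-AM loading 1 h at 37 °C, HBSS wash. Calcium rise evoked by EC₈₀ Neuropeptide S, read by FLIPR; response normalised to 30 nM NPS maximum (max minus min RFU); pIC₅₀ by nonlinear regression.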

Cytochrome P450 1A2 = molecular target: T2, Cytochrome P450 1A2 (Homo sapiens, UniProt P05177); test: Inhibition of CYP1A2; type: ADME
T2 sequence (P05177 whole entry): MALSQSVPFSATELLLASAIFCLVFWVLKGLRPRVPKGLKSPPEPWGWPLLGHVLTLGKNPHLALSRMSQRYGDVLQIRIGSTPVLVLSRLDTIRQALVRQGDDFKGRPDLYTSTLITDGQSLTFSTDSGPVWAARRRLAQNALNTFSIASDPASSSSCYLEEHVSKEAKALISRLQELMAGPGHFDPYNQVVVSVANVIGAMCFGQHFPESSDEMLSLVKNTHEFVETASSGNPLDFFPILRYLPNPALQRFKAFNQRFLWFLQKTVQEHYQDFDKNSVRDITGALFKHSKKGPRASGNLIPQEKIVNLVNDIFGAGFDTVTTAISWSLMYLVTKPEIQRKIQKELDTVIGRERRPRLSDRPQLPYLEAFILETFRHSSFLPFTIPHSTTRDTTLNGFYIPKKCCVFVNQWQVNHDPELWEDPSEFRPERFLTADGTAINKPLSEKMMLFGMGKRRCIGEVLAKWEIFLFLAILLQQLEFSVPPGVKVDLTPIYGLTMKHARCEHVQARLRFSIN

Cytochrome P450 2C9 = Cytochrome P450 2C9 (Homo sapiens, UniProt P11712); test: Inhibition of CYP2C9; type: ADME
Cytochrome P450 2C19 = Cytochrome P450 2C19 (Homo sapiens, UniProt P33261); test: Inhibition of CYP2C19; type: ADME
Cytochrome P450 2D6 = Cytochrome P450 2D6 (Homo sapiens, UniProt P10635); test: Inhibition of CYP2D6; type: ADME
Cytochrome P450 3A4 = Cytochrome P450 3A4 (Homo sapiens, UniProt P08684); test: Inhibition of CYP3A4; type: ADME
Liver microsomes [1] = test: Intrinsic clearance in human liver microsomes assessed per gram of protein; type: ADME, Microsome
Liver microsomes [2] = test: Intrinsic clearance in rat liver microsomes assessed per gram of protein; type: ADME, Microsome
[3] = Clearance in rat blood at 1 mg/kg, po; type: ADME, organism-based; parameters: dose 1 mg/kg, route oral
Method in brief: (§1)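 Rat, single oral 1 mg/kg in 5% DMSO + 0.5% HPMC in water; blood sampled for clearance, half-life, distribution volume and oral bioavailability.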

[4] = Half life in rat at 1 mg/kg, po; type: ADME, organism-based; parameters: dose 1 mg/kg, route oral; conditions: in vivo; method in brief: as §1
Rattus norvegicus = test: Volume of distribution in rat at 1 mg/kg, po; type: ADME, organism-based; parameters: dose 1 mg/kg, route oral; conditions: in vivo; method in brief: as §1
[5] = Bioavailability in rat at 1 mg/kg, po; type: ADME, organism-based; conditions: in vivo; method in brief: as §1
[6] = Ratio of drug level in brain to blood in rat at 1 mg/kg, po; type: ADME, organism-based; parameters: dose 1 mg/kg, route oral
Method in brief: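 Rats received a single oral dose of 1 mg/kg, formulated in 5% DMSO + 0.5% HPMC in water. Drug levels were measured in blood and brain, and the brain/blood ratio was calculated from them. The work followed European directive 86/609/EEC.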

Cytochrome P450 3A4, sequence (P08684 whole entry): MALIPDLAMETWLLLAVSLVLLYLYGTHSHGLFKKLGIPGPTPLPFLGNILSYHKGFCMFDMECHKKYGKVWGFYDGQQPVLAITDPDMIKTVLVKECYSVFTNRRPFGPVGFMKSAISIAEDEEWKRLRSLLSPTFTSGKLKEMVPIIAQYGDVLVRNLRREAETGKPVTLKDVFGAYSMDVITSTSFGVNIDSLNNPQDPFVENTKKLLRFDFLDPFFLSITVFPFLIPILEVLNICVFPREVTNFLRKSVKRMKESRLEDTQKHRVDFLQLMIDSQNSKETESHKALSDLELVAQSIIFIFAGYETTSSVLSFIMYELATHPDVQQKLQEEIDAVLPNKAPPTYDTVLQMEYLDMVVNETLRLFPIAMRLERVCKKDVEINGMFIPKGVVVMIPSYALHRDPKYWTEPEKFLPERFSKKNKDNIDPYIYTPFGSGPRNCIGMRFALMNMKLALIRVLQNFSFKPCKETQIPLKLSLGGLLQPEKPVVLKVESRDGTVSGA
Cytochrome P450 2D6, sequence (P10635 whole entry): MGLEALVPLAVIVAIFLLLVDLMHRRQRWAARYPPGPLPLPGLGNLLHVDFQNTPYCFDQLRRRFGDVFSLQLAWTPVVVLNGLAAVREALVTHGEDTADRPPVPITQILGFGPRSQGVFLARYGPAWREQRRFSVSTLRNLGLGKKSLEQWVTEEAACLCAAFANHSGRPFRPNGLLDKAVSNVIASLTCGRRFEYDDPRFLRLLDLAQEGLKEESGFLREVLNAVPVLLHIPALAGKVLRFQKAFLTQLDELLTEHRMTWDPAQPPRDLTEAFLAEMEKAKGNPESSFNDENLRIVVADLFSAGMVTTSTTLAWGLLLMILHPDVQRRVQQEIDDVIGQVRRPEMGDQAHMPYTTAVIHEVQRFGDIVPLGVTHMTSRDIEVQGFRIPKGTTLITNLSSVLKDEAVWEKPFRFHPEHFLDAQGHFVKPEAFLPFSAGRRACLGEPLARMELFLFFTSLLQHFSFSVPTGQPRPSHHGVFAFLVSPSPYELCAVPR
Cytochrome P450 2C19, sequence (P33261 whole entry): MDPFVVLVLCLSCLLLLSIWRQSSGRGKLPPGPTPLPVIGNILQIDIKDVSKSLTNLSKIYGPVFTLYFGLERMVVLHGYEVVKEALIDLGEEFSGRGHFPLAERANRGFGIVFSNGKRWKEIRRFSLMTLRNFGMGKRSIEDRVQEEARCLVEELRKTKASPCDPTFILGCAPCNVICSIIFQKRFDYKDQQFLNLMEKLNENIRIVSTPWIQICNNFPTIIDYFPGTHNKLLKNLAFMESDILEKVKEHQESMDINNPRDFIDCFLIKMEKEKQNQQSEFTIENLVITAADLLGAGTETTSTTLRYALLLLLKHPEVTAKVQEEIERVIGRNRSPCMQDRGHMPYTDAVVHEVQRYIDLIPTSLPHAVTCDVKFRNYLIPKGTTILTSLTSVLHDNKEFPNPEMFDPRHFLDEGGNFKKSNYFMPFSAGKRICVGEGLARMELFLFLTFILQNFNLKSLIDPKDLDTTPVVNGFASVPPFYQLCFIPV
Cytochrome P450 2C9, sequence (P11712 whole entry): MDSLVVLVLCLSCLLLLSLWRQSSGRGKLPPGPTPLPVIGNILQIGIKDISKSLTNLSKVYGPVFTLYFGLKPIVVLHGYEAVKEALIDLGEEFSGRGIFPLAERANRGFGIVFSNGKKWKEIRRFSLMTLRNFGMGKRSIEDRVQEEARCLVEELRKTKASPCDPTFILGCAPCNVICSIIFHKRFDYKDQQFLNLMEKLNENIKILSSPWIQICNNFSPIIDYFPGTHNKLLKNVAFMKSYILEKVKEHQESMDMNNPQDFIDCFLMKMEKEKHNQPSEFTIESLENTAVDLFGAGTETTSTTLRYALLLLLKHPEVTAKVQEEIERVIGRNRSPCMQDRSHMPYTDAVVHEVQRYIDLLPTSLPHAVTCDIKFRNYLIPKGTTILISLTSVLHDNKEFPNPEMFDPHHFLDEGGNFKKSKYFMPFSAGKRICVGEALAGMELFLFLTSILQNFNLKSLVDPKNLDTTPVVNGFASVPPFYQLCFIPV

pIC50 (Neuropeptide S receptor): 7.50
Structure (SMILES): O=C(Nc1ccccc1C(=O)N1CCCCC1)c1ccc(-c2ccccc2)o1

pIC50 (Neuropeptide S receptor): 7.70
Structure (SMILES): O=C(Nc1ccccc1C(=O)N1CCCCC1)c1cccc(-c2ccccc2)n1

pIC50 (Neuropeptide S receptor): 6.10
Structure (SMILES): O=C(Nc1ccccc1C(=O)N1CCCCC1)c1ccc(-c2ccccc2)s1

pIC50 (Neuropeptide S receptor): 6.60
Structure (SMILES): O=C(Nc1ccccc1C(=O)N1CCCCC1)c1cccc(-c2ccccc2)c1

pIC50 (Neuropeptide S receptor): < 5.30
Structure (SMILES): O=C(Nc1ccccc1C(=O)N1CCCCC1)c1ccc(-c2ccccc2)[nH]1

pIC50 (Neuropeptide S receptor): < 5.30
Structure (SMILES): O=C(c1ccccc1N1CCCn2c(ccc2-c2ccccc2)C1=O)N1CCCCC1

pIC50 (Neuropeptide S receptor): < 5.30
Structure (SMILES): O=C(c1ccccc1N1CCn2c(ccc2-c2ccccc2)C1=O)N1CCCCC1

pIC50 (Neuropeptide S receptor): 8.00
pIC50 (Cytochrome P450 1A2): < 5.30
pIC50 (Cytochrome P450 2C9): < 5.30
pIC50 (Cytochrome P450 2C19): < 5.30
pIC50 (Cytochrome P450 2D6): < 5.30
pIC50 (Cytochrome P450 3A4): < 5.30
CL (Liver microsomes [1]): 6.9 mL/min/g
CL (Liver microsomes [2]): 26.3 mL/min/g
CL/F [3]: 69 mL/min/kg
half-life [4]: 42 min
Vd (Rattus norvegicus): 2.4 L/kg
bioavailability [5]: 1%
Kp [6]: 0.3
Structure (SMILES): O=C(c1ccccc1N1Cn2c(ccc2-c2ccccc2)C1=O)N1CCCCC1

pIC50 (Neuropeptide S receptor): 8.70
Structure (SMILES): O=C(NCc1ccccc1)N1CCN2C(=O)OC(c3ccccc3)(c3ccccc3)C2C1 (stereo unspecified)
